Reference: ChEMBL document CHEMBL2176873, “α-1-C-butyl-1,4-dideoxy-1,4-imino-l-arabinitol as a second-generation iminosugar-based oral α-glucosidase inhibitor for improving postprandial hyperglycemia” (J Med Chem, 2012)

Key:
[1] = target: T1, Beta-galactosidase (Bos taurus) (UniProt Q58D55); experiment: Inhibition of bovine liver beta-galactosidase at 1000 uM
T1 sequence (whole entry): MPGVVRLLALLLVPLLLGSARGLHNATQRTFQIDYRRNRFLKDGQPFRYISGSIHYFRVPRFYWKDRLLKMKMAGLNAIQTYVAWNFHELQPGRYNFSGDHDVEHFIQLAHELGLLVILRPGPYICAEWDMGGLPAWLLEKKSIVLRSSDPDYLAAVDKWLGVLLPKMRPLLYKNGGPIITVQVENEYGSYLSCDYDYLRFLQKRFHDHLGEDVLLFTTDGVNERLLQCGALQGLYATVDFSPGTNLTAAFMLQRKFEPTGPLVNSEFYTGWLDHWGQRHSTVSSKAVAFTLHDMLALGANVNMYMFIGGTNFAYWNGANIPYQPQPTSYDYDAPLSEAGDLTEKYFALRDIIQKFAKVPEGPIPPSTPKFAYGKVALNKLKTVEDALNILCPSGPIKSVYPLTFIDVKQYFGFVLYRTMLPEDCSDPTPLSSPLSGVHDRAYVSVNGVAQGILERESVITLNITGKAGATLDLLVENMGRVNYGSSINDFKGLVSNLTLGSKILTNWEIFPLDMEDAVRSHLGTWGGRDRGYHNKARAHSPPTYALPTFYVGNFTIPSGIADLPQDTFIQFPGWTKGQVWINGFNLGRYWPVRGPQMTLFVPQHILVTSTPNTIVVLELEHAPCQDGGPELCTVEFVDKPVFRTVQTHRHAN

[2] = target: T2, Glucosylceramidase (Bos taurus) (UniProt Q2KHZ8); experiment: Inhibition of bovine liver beta-glucosidase at 1000 uM
T2 sequence (whole entry): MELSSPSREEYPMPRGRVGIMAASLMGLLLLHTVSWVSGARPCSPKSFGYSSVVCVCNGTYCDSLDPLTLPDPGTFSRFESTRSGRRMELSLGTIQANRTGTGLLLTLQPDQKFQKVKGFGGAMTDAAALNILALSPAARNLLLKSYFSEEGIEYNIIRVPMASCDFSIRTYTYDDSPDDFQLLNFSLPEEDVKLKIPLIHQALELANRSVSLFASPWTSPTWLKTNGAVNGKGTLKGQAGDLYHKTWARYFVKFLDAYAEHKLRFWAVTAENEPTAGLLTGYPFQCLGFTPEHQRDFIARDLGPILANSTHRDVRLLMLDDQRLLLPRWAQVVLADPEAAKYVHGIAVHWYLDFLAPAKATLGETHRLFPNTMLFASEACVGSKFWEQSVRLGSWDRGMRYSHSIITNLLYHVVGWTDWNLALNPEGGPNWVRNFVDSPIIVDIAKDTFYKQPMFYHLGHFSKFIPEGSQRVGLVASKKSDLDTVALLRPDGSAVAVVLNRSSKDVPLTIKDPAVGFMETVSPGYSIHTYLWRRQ

[3] = target: T3, Lysosomal acid glucosylceramidase (Homo sapiens) (UniProt P04062); experiment: Inhibition of human beta-glucocerebrosidase at 1000 uM
T3 sequence (whole entry): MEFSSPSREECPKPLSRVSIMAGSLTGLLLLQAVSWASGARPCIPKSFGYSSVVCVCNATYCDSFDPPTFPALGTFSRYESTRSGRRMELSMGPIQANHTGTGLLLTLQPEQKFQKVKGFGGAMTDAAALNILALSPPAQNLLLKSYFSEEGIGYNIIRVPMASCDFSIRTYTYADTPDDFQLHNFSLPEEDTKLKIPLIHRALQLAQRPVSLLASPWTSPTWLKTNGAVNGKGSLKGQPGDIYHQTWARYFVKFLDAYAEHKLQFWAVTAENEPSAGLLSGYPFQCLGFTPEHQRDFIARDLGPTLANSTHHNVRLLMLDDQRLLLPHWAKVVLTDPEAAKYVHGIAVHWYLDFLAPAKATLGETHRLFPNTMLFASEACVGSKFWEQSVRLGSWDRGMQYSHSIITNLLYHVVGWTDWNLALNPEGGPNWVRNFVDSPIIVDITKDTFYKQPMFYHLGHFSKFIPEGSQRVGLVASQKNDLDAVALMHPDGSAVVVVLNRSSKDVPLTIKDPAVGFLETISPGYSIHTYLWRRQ

Rattus norvegicus = species: Rattus norvegicus; experiment: Inhibition of rat intestinal cellobiase using cellobiose as substrate at 1000 uM
How it was run: (§1)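 Rat small-intestine brush border membrane preparation, assayed at pH 5.8 with the matching disaccharide as substrate (maltose at 25 mM). Incubation for 10–30 min at 37 °C, stopped by heating at 100 °C for 3 min and centrifuged. Released D-glucose in the supernatant was measured by glucose reagent absorbance at 505 nm.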

Uncharacterized protein = target: T4, Uncharacterized protein (Sus scrofa, UniProt I3LIR5); experiment: Inhibition of porcine kidney trehalase
T4 sequence (I3LIR5 whole entry): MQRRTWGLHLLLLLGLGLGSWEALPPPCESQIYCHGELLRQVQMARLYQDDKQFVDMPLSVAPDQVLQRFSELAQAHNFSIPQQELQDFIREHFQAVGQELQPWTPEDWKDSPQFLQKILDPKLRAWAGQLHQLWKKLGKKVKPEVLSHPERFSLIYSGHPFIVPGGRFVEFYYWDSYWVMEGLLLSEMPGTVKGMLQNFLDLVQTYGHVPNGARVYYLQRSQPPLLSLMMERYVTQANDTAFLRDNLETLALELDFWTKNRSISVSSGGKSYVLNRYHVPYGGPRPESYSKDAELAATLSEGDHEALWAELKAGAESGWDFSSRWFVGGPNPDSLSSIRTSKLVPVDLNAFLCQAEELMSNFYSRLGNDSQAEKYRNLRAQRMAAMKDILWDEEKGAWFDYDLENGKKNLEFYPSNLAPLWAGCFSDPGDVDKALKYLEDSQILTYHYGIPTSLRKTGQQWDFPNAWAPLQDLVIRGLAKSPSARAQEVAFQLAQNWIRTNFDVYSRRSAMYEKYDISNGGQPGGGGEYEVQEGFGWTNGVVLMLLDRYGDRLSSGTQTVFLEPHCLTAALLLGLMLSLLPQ

Trehalase = target: T5, Trehalase (Rattus norvegicus, UniProt O70282); experiment: Inhibition of rat intestinal trehalase
T5 sequence (O70282 whole entry): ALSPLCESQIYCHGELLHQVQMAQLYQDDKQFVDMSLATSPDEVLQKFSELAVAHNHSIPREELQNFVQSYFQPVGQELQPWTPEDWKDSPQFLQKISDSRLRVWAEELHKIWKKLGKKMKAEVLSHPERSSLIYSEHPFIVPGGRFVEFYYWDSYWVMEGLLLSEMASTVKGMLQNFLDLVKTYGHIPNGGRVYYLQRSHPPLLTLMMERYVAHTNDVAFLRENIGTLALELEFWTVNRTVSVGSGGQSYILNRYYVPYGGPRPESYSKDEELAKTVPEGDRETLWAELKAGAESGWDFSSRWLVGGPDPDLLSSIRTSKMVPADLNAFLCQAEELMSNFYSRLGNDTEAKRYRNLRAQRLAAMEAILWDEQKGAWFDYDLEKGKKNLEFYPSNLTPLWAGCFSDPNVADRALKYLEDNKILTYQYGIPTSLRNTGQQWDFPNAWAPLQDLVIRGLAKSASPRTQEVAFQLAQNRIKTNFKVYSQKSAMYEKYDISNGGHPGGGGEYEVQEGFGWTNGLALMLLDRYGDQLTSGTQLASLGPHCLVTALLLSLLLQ

[4] = target: Lactase/phlorizin hydrolase (Rattus norvegicus, UniProt Q02401); experiment: Inhibition of rat intestinal lactase using lactose as substrate
Lactase/phlorizin hydrolase, sequence (Q02401 868-1928 limits assumed): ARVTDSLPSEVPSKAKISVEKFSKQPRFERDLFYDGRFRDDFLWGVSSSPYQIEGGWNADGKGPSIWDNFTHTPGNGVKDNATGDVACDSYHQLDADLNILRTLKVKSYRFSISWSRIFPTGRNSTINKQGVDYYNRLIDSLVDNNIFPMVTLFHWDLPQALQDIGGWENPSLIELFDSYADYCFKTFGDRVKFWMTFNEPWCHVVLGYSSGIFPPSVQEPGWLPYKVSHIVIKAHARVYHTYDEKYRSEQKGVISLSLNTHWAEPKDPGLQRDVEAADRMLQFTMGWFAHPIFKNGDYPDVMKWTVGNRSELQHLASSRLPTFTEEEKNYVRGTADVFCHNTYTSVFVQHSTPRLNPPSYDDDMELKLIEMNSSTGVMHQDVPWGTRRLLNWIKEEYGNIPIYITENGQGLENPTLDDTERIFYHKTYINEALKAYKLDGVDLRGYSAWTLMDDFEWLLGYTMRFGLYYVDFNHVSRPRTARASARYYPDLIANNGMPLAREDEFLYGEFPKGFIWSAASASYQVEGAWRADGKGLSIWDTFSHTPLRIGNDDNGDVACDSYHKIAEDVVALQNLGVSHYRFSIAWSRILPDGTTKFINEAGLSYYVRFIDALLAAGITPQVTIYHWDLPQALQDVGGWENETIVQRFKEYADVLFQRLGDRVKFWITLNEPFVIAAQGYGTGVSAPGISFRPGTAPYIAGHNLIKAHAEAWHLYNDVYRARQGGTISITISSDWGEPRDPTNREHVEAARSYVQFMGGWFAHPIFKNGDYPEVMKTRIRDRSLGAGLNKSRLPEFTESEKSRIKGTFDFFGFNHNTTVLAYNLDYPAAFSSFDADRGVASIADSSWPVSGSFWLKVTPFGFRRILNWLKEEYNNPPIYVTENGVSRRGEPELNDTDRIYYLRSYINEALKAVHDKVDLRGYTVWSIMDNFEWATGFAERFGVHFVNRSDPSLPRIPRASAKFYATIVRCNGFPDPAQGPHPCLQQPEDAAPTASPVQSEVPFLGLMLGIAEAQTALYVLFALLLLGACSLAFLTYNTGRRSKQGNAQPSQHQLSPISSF

Beta-galactosidase = target: T6, Beta-galactosidase (Bos taurus, UniProt Q58D55); experiment: Inhibition of bovine liver beta-galactosidase
T6 sequence (Q58D55 whole entry): T1 sequence (whole entry)

[5] = target: T7, Sucrase-isomaltase, intestinal (Rattus norvegicus, UniProt P23739); experiment: Inhibition of rat intestinal sucrase using sucrose as substrate
T7 sequence (P23739 1-1013 limits assumed): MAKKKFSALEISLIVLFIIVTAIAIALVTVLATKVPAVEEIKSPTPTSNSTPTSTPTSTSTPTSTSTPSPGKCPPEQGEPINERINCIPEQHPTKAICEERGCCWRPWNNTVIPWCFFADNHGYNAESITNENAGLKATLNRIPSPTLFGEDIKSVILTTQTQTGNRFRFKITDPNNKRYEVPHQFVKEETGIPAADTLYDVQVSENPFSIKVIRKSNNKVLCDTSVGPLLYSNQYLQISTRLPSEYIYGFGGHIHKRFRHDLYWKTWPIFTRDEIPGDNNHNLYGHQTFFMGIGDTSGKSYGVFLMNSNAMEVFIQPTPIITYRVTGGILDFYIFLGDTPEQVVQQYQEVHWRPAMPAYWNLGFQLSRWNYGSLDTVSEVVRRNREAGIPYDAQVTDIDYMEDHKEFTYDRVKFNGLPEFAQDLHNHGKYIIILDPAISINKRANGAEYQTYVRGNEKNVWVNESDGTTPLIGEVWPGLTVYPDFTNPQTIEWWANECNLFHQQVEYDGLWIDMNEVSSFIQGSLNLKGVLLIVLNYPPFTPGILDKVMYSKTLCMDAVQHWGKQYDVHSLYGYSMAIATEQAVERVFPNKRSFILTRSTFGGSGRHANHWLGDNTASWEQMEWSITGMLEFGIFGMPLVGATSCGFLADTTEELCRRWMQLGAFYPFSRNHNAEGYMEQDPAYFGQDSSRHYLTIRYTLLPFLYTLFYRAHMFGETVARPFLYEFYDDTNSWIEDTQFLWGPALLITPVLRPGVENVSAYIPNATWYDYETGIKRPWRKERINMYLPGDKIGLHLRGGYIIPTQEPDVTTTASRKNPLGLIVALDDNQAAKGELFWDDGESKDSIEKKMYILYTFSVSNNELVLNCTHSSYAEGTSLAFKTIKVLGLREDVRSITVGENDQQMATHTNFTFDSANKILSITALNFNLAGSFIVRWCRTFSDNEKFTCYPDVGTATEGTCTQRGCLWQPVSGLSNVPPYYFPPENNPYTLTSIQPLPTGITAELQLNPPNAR
T7 sequence (P23739 1014-1841 limits assumed): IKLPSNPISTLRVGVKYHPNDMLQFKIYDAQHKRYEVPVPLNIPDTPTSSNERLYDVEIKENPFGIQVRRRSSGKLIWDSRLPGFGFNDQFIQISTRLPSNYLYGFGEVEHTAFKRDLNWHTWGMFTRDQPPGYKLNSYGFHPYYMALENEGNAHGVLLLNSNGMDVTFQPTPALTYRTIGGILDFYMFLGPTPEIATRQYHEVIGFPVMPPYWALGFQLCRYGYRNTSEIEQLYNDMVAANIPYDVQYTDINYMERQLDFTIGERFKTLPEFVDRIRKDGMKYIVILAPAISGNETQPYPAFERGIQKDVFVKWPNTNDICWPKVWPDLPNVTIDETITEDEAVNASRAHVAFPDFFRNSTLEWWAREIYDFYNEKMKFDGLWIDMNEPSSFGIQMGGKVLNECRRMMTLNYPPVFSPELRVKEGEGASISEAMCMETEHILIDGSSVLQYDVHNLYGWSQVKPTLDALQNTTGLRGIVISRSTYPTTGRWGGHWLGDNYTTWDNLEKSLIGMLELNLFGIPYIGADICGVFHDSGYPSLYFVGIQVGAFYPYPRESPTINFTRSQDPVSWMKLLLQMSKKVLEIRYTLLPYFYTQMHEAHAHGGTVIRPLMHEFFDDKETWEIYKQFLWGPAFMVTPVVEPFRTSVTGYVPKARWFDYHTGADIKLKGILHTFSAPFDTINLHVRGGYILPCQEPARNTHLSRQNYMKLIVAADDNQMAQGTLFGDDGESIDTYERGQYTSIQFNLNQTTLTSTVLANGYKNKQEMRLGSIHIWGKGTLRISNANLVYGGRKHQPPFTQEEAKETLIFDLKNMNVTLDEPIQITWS

[6] = target: T7, Sucrase-isomaltase, intestinal; experiment: Inhibition of rat intestinal isomaltase […] as substrate
[7] = target: T8, Lysosomal acid glucosylceramidase (Homo sapiens, UniProt P04062)
T8 sequence (P04062 whole entry): T3 sequence (whole entry)

[8] = target: Sucrase-isomaltase, intestinal (Rattus norvegicus) (UniProt P23739); experiment: Inhibition of rat intestinal sucrase using sucrose as substrate at 1000 uM; how it was run: as §1
Sucrase-isomaltase, intestinal (Rattus norvegicus), sequence (P23739 1-1013 limits assumed): as the sequence (P23739 1-1013 limits assumed) above
Sucrase-isomaltase, intestinal (Rattus norvegicus), sequence (P23739 1014-1841 limits assumed): as the sequence (P23739 1014-1841 limits assumed) above

[9] = target: Sucrase-isomaltase, intestinal (Rattus norvegicus) (UniProt P23739); experiment: Inhibition of rat intestinal isomaltase […] as substrate at 1000 uM; how it was run: as §1
[10] = tested on: Maltase-glucoamylase, intestinal (Rattus norvegicus); experiment: Inhibition of rat intestinal maltase using moltose as substrate at 1000 uM

SMILES | inhibition (Rattus norvegicus) [%] | IC50 (Uncharacterized protein) [µM] | IC50 (Trehalase) [µM] | IC50 [5] [µM] | IC50 [6] [µM] | also measured
OC[C@@H]1NC[C@H](O)[C@H]1O | < 50 | 131 | 75 | – | – | inhibition [1]: < 50%; inhibition [2]: < 50%; inhibition [3]: < 50%; IC50 [4]: 415 µM
CCCC[C@H]1N[C@H](CO)[C@@H](O)[C@H](O)[C@H]1O | < 50 | 172 | 167 | 3.8 | 0.45 | IC50 (Beta-galactosidase): 152 µM; IC50 [4]: 230 µM; IC50 [7]: 70 µM
CCCCCC[C@H]1N[C@H](CO)[C@@H](O)[C@H](O)[C@H]1O | – | – | – | 2.4 | 0.31 | –
CCCC[C@@H]1[C@@H](O)[C@H](CCCC)N[C@H]1CO | – | – | – | – | – | inhibition [8]: < 50%; inhibition [9]: < 50%; inhibition [10]: < 50%
CCC[C@H](O)[C@@H]1N[C@@H](CO)[C@H](O)[C@H]1O | – | – | – | 0.68 | 96 | –
C[C@@]1(CO)NC[C@H](O)[C@H]1O | – | – | – | 0.66 | – | –
CCCCN1C[C@H](O)[C@@H](O)[C@H](O)[C@H]1CO | < 50 | 36 | 38 | – | – | inhibition [1]: < 50%; inhibition [2]: < 50%
CCC[C@@H](O)[C@@H]1N[C@@H](CO)[C@H](O)[C@H]1O | – | – | – | 5.7 | 773 | –
